In ChEMBL document CHEMBL1287707, “Virtual screening against nuclear factor κB (NF-κB) of a focus library: Identification of bioactive furocoumarin derivatives inhibiting NF-κB dependent biological functions involved in cystic fibrosis” (Bioorg Med Chem, 2010):
Active and inactive are the calls of the source. The rule behind the calls is not given here.

Tests used:
[1] = target: T1, Nuclear factor NF-kappa-B p105 subunit (Homo sapiens, UniProt P19838); experiment: Inhibition of NF-KB p50 subunit/DNA interaction after 20 mins by EMSA
T1 sequence (P19838 whole entry): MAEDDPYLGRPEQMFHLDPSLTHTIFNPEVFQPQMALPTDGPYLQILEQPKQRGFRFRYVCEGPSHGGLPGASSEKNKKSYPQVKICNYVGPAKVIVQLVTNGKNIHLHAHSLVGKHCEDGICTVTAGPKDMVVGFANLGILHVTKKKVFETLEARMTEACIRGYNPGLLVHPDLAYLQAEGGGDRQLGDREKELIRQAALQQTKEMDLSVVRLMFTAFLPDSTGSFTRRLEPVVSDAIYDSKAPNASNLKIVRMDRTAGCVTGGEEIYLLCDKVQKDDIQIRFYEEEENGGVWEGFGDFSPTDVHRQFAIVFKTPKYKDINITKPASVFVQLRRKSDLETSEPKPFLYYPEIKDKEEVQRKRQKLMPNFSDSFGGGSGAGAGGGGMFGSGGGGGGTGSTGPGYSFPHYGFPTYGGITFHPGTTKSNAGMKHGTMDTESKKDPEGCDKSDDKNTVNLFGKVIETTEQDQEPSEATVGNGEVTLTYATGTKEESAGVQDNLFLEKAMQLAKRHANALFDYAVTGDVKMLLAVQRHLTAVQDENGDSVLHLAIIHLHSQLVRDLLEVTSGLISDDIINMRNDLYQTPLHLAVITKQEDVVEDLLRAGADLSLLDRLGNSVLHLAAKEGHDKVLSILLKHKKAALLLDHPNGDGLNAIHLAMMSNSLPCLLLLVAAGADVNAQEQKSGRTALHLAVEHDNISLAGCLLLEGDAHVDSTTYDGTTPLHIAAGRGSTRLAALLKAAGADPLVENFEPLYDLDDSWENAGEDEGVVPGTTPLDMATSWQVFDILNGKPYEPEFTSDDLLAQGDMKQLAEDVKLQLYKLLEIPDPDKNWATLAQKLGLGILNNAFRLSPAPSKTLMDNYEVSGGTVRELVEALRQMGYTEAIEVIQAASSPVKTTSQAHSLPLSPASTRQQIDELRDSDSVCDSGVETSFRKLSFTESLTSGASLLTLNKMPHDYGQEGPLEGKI
Outline: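 Recombinant human NF-κB p50 (10 ng) was preincubated 20 min at room temperature with varied compound concentrations in buffer TF with 5% glycerol and 1 mM DTT. 0.25 ng 32P-labelled double-stranded NF-κB site oligo was added for a further 20 min. Complexes were resolved on 6% PAGE in 0.25X TBE and detected by autoradiography. IC50 is the concentration giving 50% inhibition of binding.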

[2] = tested on: IB3-1; experiment: Antiinflammatory activity in Pseudomonas aeruginosa PAO1 infected human IB3-1 cells assessed as inhibition of IL8 gene expression at 10 uM after 4 hrs by RT-PCR analysis; type: functional, cell-based
Outline: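 IB3-1 CF bronchial cells (ΔF508/W1282X) were grown in LHC-8 with 5% FBS, seeded at 200,000 cells/cm2, and serum-starved 18 h. Cells were then preincubated overnight with compound at 10 µM and infected with PAO1 at 30–100 CFU/cell for 4 h at 37 °C. Total RNA was reverse-transcribed and IL-8 mRNA quantified by RT-qPCR.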

SMILES | IC50 [1] [µM] | Activity [2]
O=c1ccc2cc3ccoc3cc2o1 [PSORALEN] | 3000 | –
O=c1ccc2ccc3occc3c2o1 [ANGELICIN] | 2500 | –
O=c1c(Br)cc2c(-c3ccccc3S(=O)(=O)O)c3cc(Br)c(O)c(O)c3oc-2c1O [BROMOPYROGALLOL RED] | 30 | –
O=c1cc(-c2ccccc2)c2cc3c(-c4ccc5c(c4)OCO5)coc3cc2o1 | 20 | –
O=C(O)/C=C/c1ccccc1O [O-COUMARIC ACID] | 50 | –
O=c1ccc2c(-c3ccccc3S(=O)(=O)O)c3ccc(O)c(O)c3oc-2c1O [PYROGALLOL RED] | 10 | –
COCCNc1oc2c(c1-c1cc(OC)c(OC)c(OC)c1)c(=O)oc1c(C)cccc12 | 40 | Active
O=C(O)c1ccc(COc2cc(O)cc3oc(=O)c4c(c23)CCC4)cc1 | 5000 | –
Cc1cc(=O)oc2cc(O)ccc12 [HYMECROMONE] | 200 | –
COc1ccc(C(=O)c2oc3ccc4c(C)cc(=O)oc4c3c2-c2ccccc2)cc1 | 60 | Active
